ERAP1 inh = ERAP1 (human) enzyme inhibition; recombinant ERAP1, Leu-AMC fluorescence, 60 min; inhibition, % at 10.7 µM; actives 0.15% (n = 340,000); AID 652197;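 active = mean replicate inhibition of at least 30%, or all replicates individually reaching that 30% level; inactive = mean below 30% and not every replicate reaching it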;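 note: 0% = neutral control wells and 100% = L-leucinethiol positive control wells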
PDI inh = blocks human protein disulfide isomerase activity. P07237. PDI insulin aggregation turbidity, A650, 90 min. inhibition, % at 10 µM. actives 0.052% (n = 350,000). AID 588391;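 active = mean inhibition across replicates of 30% or more, whatever share of single replicates reach that level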
Target sequence (P07237 whole entry, looked up): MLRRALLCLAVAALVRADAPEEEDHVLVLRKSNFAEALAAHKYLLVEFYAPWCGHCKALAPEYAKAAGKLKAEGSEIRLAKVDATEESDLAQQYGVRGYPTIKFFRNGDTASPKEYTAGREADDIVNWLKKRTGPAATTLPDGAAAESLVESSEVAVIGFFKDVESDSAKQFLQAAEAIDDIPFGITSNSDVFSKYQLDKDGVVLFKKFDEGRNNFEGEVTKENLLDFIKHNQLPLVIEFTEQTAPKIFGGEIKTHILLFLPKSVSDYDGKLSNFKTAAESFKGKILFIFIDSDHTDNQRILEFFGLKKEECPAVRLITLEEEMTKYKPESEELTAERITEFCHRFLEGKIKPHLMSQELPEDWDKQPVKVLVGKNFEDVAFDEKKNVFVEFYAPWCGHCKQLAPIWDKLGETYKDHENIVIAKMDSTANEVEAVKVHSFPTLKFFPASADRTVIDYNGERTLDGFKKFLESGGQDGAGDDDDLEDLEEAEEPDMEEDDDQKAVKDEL
ERp5 block = ERp5 (human) disulfide isomerase inhibition; AID 651711; Q15084; ERp5 insulin aggregation, absorbance 650 nm, 90 min; actives 0.05% (n = 350,000); inhibition, % at 9.99 µM;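 active = mean replicate inhibition above about 25%, with every replicate also reaching it, limit read from the data, passing the limit was not always enough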
FGF22 binding-1 = binders of recombinant human FGF22 by thermal shift; activity (Tm shift, normalised), % at 9.99 µM; SYPRO orange fluorescence; percent of sucrose octasulfate shift, DMSO zero; actives 1.5% (n = 340,000); Q9HCT0;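 active = mean Tm shift, scaled 0 neutral to 100 positive control, at about 1.3% or above, every replicate too, limit read from the data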
Target sequence (Q9HCT0 whole entry, looked up): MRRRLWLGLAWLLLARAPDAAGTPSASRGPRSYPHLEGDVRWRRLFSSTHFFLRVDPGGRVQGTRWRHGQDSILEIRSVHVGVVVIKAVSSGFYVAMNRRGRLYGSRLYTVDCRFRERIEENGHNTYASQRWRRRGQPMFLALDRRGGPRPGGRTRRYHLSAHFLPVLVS
S100A4 inh HTS = inhibitors of human S100A4 binding to myosin IIA peptide. P26447. S100A4/TAMRA-MyoIIA peptide fluorescence polarization. inhibition, % at 10.7 µM. actives 0.14% (n = 360,000). AID 652163;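 active = mean inhibition of at least 70% across replicates, with every replicate also reaching that level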
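System – human S100A4 monomer protein, biochemical binding assay · Buffer or medium – Calcium-containing HEPES buffer, pH 7.2 · Timing – 5 min between mix addition and reading · Also added – TAMRA-labelled myosin IIA heavy-chain peptide probe, 5 nM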
FGF22 binding-2 = binds human FGF22 shifting its melting temperature; AID 720646; shares compounds with FGF22 binding-1; thermal shift activity, °C (ΔTm) at 38 µM; actives 2% (n = 1,000); recombinant FGF22 thermal shift, SYPRO orange fluorescence;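 active = fitted rise in melting shift crosses a set limit at or below the top valid dose tested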
FGF22 TSA = FGF22 (human) binding by thermal shift; shares compounds with FGF22 binding-1; Thermal shift assay, SYPRO orange, melting temperature shift; Tm shift (activity), % at 38 µM; 50 tested, under 10 active; AID 743017;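 active = compounds whose fitted dose curve of melting temperature shift rises past a set threshold within the tested doses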
SYPRO no-protein = compound-only SYPRO artifact for FGF22 binders; shares compounds with FGF22 binding-1; AID 743019; AC50, µM (series often up to 38 µM); actives 2% (n = 1,000); compound-only SYPRO orange thermal shift counter-screen, no protein;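 active = rising signal whose fitted curve reaches the 0.54 level within the top valid dose, showing a melting point, actives reach about 13 µM in these data; inactive = the rest, including activity in the opposite direction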; note: value is where the raw curve crosses a fixed level and not half-maximal
* marks the source's active call; other numbers are inactive results; i = inactive; nt = no result shown; ! = a repeat was not active; [ ] = remark or other dose. Shown is part of a subset that was picked to be rich in hits.

SMILES	ERAP1 inh	PDI inh	ERp5 block	FGF22 binding-1	S100A4 inh HTS	FGF22 binding-2	SYPRO no-protein	others
O=C(NCCCO)NC(=S)c1cccc2ccccc12	-3.3	-6.7	-3.0	0.1	-2.3	nt	nt
FC(F)(F)c1cccc(OCc2nnc3n2CCC3)c1	2.6	-0.5	0.4	0.3	6.3	nt	nt
CCCN(CC(=O)Nc1ccccc1OC)C(=O)CSc1nc(C)cc(C)n1	1.4	-3.4	3.1	-0.1	-1.9	nt	nt
Cc1ccc(-c2ccc([C@@H]3[C@@H](CO)N4C(=O)CN(C(=O)c5ccc(F)cc5)C[C@H]34)cc2)cc1	3.0	nt	-6.1	1.2*	-5.2	-0.125	i
Cc1ccc(S(=O)(=O)N[C@H]2CC[C@H](CCNC(=O)C3CCOCC3)O[C@H]2CO)cc1	3.3	nt	-0.3	2.0*	3.4	0.441[42 µM]	i
O=C(O)c1ccc(NC(=O)c2cccc(S(=O)(=O)Nc3ccc(C(=O)O)cc3)c2)cc1	-0.1	-0.1	2.3	2.1*	-4.1	0.216	i
Cc1ccc(CN2C(=O)C(F)(F)Oc3ccc(C)cc32)cc1	-2.4	-56.4	-3.7	0.0	0.5	nt	nt
CN(C)S(=O)(=O)c1ccc(C(=O)NCCSc2ccccc2)cc1	nt	-3.3	nt	nt	nt	nt	nt
CCCNC(=O)Nc1ccc2c(c1)OC[C@H](C)N(Cc1ccccn1)C[C@@H](C)[C@H](OC)CN(C)C2=O	1.5	nt	1.2	0.1	2.5	nt	nt
CC(C)NC(=O)c1sc2c(c1C(=O)Nc1cccnc1)CCCC2	7.9	-4.4	2.1	0.1	2.4	nt	nt
O=C1OC(c2ccc3c(c2)OCO3)=N/C1=C\c1ccc(C(=O)O)cc1	-1.2	10.8	1.6	0.0	-3.8	nt	nt
O=C(NCC[C@H]1CC[C@@H](NC(=O)C2CCOCC2)[C@H](CO)O1)Nc1ccc(Cl)cc1	1.5	nt	-4.0	1.7*	-2.9	-0.092[42 µM]	i
O=C(N/N=C/c1ccc(C(F)(F)F)cc1)c1ccc(O)cc1	0.3	-0.4	-2.3	2.4*	0.6	-0.069	i	FGF22 TSA=0.1
O=C(C[C@H]1CC[C@@H](NS(=O)(=O)c2ccc(F)cc2)[C@@H](CO)O1)N1CCN(c2ccccc2)CC1	1.2	nt	1.6	0.0	-9.1	nt	nt
O=C(CN1C(=O)NC2(CCOc3ccccc32)C1=O)Nc1ccc(Br)cc1F (configuration not stated)	-2.4	2.0	-3.5	1.7*	-6.1	-0.342	i
O=C(c1ccc(F)cc1)N1CC(=O)N2[C@H](CO)[C@H](c3ccc(-c4ccccc4)cc3)[C@@H]2C1	2.4	nt	0.5	nt	-4.7	nt	nt
COC(c1ccccc1)c1nnc(CCC(=O)NCc2ccc3ncccc3c2)o1 (configuration not stated)	-6.0	10.2	-0.5	0.5	1.7	nt	nt
CC(C)C(c1nnnn1CCc1ccccc1)N1CCSCC1 (configuration not stated)	-0.1	3.7	-3.8	3.1*	2.5	0.032	i
O=C(c1ccc2c(c1)OCO2)N1CC(=O)N2[C@@H](CO)[C@H](c3ccc(C#CCC4CCCC4)cc3)[C@@H]2C1	0.8	nt	-2.4	1.8*	-6.3	-0.027	i
Cc1cccc(-n2c(C)nc3ccsc3c2=O)c1	nt	-3.4	0.5	0.1	1.8	nt	nt
O=C(CC(=O)c1ccccc1)Nc1cccc([N+](=O)[O-])c1	-0.6	5.5	-6.6	1.8*	9.0	0.111	i
O=C(Nc1cc(Cl)cc(Cl)c1)N[C@@H]1CC[C@@H](CCNS(=O)(=O)c2cccc(F)c2)O[C@@H]1CO	2.6	nt	-5.0	2.7*!	5.4	-0.311[42 µM]	i	FGF22 TSA=-0.3
O=Cc1cc(N=Nc2cccc(C(=O)O)c2)ccc1O	3.3	-1.2	-5.3	2.0*	-3.0	0.065	i
CN1CCN(Cc2c(O)ccc3c(-c4ccccc4)cc(=O)oc23)CC1	nt	-9.6	nt	nt	nt	nt	nt
CCOc1ccc(C(=O)NNC(=O)c2cc(C)oc2C)cc1	1.7	3.1	2.6	0.1	-1.3	nt	nt
SMILES	ERAP1 inh	PDI inh	ERp5 block	FGF22 binding-1	S100A4 inh HTS	FGF22 binding-2	SYPRO no-protein	others
CC(=O)c1cccc(NC(=O)C2CCCN2S(=O)(=O)c2cccs2)c1 (configuration not stated)	10.3	-4.5	9.1	17.4*	-1.5	-0.082	i
Cc1cccc(C(=O)NNC(=O)CCCCC(=O)NNC(=O)c2cccc(C)c2)c1	-0.5	-5.0	3.2	-0.1	1.1	nt	nt
CCc1nc2scc(-c3ccccc3)c2c(=O)n1N	nt	-11.6	nt	nt	nt	nt	nt
NC(=S)NN=CCn1cc([N+](=O)[O-])c(=O)[nH]c1=O	4.6	-48.3	-7.7	-0.1	-1.2	nt	nt
O=C(OCC(=O)c1cccs1)c1cccc(C(=O)OCC(=O)c2cccs2)n1	-2.1	0.8	-6.2	2.2*	-3.5	0.026	i
COc1cccc(CC2(CO)CCCN(C(=O)c3cc[n+]([O-])cc3)C2)c1 (configuration not stated)	-1.2	7.8	0.0	0.4	4.6	nt	nt
Cc1ccc(-c2nc3cccnc3s2)cc1NS(C)(=O)=O	3.4	nt	-2.3	-0.2	3.7	nt	nt
O=C(Nc1ccc(Cl)cc1)N[C@H]1CC[C@H](CCNC(=O)c2cc(Cl)cc(Cl)c2)O[C@@H]1CO	-0.4	nt	-6.4	2.5*	-2.0	-0.298	i
COc1ccc(NS(=O)(=O)c2cccc(C(=O)NNC(=O)c3ccccc3O)c2)cc1	2.7	-2.5	-5.0	2.0*	-20.0	0.093	i
O=C(NC1CC1)c1cccc(NC(=O)c2cnn(-c3ccccc3)n2)c1	1.2	-2.7	2.5	1.4*	2.0	0.036	i
CSc1ncnc2c1ncn2CCCNCC1CCCO1 (configuration not stated)	0.3	-8.7	2.1	0.0	-4.2	nt	nt
O=C(Nc1ccc2c(c1)OCO2)Nc1ccc2c(c1)OCO2	-2.3	1.9	5.4	0.2	-13.3	nt	nt
CCc1cccc(NS(=O)(=O)c2ccc3c(c2)NC(=O)CC(=O)N3)c1	6.8	2.3	1.5	1.7*	11.4	0.08	i
O=C(NCC[C@H]1CC[C@@H](NC(=O)C2CCOCC2)[C@@H](CO)O1)Nc1ccc(Cl)cc1	2.5	nt	-0.2	1.6*!	0.3	0.331[42 µM]	i
CCc1ccc(NC(=O)COc2coc(CN3CCN(c4ccccc4)CC3)cc2=O)cc1	-0.6	-3.9	-0.4	2.6*	-0.4	0.133	i
